Screens from PubChem.
Sampled rows, rich in hits. Any-hit rate of the full collection: about 2%.
CaV13 FRET inh = Primary screen for inhibitors of IQ motif and Ca2+-dependent inactivation inhibitor domain binding in CACNA1D, Förster resonance energy transfer in living cells, …. 340,000 tested, 0.098% active. inhibition, % at 12.3 µM. HEK cells, CFP/YFP FRET ICDI-IQ, plate reader, 10 min; percent FRET-ratio fall versus neutral wells. AID 743397;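 active = mean replicate inhibition of at least 30% and at least 1% of replicates passing that level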;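 also: 0% = median of the neutral control wells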
Xi reactivation = activators of inactive X chromosome reactivation, primary screen, imaging, XiGFP fibroblasts, GFP high-content imaging, set 2. activation, % at 7.58 µM. AID 743238, 2013. 360,000 tested, 0.055% active. XiGFP mouse fibroblasts, % GFP-positive cells imaging, 3 d; cells co-treated with 5-aza-dC sensitizer; scaled so ellipticine positive control = 100%;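 active = mean normalized replicate activation at least 10% and every replicate at or above 10%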;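 also: 0% = median of on-plate neutral control wells and 100% = ellipticine 6 µM median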
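System: XiGFP fibroblasts, SV40-immortalized. Medium: DMEM plus 5-aza-dC sensitizer. Doses: single point. Timing: 3 d treatment, 15 min room-temperature fixation. Control set: ellipticine 6 µM.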
FN deposition inh = inhibitors of fibronectin matrix deposition, primary screen, AH1F cells, Alexa488-fibronectin fluorescence, plate reader; AH1F fibroblasts, overnight; inhibition, % at 12.6 µM; 350,000 tested, 0.086% active;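 active = mean inhibition across replicates of 30% or more, regardless of how many single replicates reach that level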;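 also: positive control wells lacked labelled fibronectin entirely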
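Assay system: AH1F fibroblasts / Quantity: 10000 cells per well / Medium: DMEM plus 2% serum, read in PBS / Reagent: labelled fibronectin 24 nM / Dosing: single dose, pinned / Times: 1 h cell attachment, overnight exposure to compound and label / Signal: fluorescence, ex 485 nm, em 525 nm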
Casp6 inh = human caspase-6 inhibitors, primary screen, biochemical, VEID-R110 fluorescence, single point, set 2; P55212; purified caspase-6, Z-VEID-R110 cleavage fluorescence; inhibition, % at 12.5 µM; 350,000 tested, 0.53% active; AID 686996, 2013;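 active = mean inhibition across replicates at least about 35%, with every replicate also reaching that limit, limit read from the data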;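 also: 0% = median of neutral control wells and 100% = no fluorescence left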
Target sequence (P55212 24-179 limits assumed): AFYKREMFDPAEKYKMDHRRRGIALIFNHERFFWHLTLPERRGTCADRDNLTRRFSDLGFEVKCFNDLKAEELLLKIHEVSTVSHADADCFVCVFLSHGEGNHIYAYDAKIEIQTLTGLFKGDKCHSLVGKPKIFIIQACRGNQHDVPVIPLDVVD
Target sequence (P55212 194-293 limits assumed): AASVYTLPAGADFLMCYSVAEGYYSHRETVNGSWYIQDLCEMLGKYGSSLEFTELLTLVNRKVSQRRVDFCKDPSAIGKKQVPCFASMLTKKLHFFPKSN
DENV2 CPE = inhibitors of DENV2 cytopathic effect, primary screen, cell-based, plate reader, single concentration. DENV2-infected cells, cytopathic effect rescue. CPE inhibition, % at 9.99 µM. 350,000 tested, 1.7% active. AID 651640, 2012; in the data active = CPE inhibition above about 20%, passing the limit was not always enough; tested in BHK-21 cells;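 also: 0% = median of neutral control wells and 100% = median of positive control wells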
An asterisk follows results filed as active; ? = inconclusive; . = not tested or not shown; + = active, no number; ! = not active in a repeat.

SMILES	CaV13 FRET inh	Xi reactivation	FN deposition inh	Casp6 inh	DENV2 CPE
C[C@@H]1CN([C@H](C)CO)C(=O)Cc2cc(NS(=O)(=O)c3cccs3)ccc2O[C@H]1CN(C)Cc1ccc(C(=O)Nc2ccccc2N)cc1	.	0	.	-1	39*
COc1ccc(S(=O)(=O)N(C)C[C@H]2OCCCC[C@@H](C)Oc3ccc(NS(=O)(=O)c4cccs4)cc3C(=O)N([C@@H](C)CO)C[C@@H]2C)cc1	.	0	.	0	-12
CC(OC(=O)C1=COCCO1)C(=O)NC1CCCCC1C (stereo not drawn)	-3	0	1	-1	4
Cc1nn(Cc2ccc(Cl)cc2)c(C)c1NC(=O)c1ccc([N+](=O)[O-])cc1	-5	0	0	6	34*
CC1CCCCN1CCNC(=O)c1ccc2c(c1)N(Cc1cccc(Cl)c1)C(=O)c1ccccc1S2(=O)=O (stereo not drawn)	-5	0	12	-2	1
C[C@H](CO)N1C[C@H](C)[C@H](CN(C)Cc2ccncc2)Oc2ncc(Br)cc2C1=O	-6	0	-13	-2	85*!
C[C@H]1CCCCO[C@H](CN(C)C(=O)NC2CCCCC2)[C@@H](C)CN([C@@H](C)CO)C(=O)c2cc(NC(=O)c3ccccc3)ccc2O1	.	0	12	.	-8
C[C@H](CO)N1C[C@H](C)[C@H](CN(C)Cc2ccc(Cl)c(Cl)c2)Oc2c(NS(C)(=O)=O)cccc2C1=O	.	0	.	3	6
COc1cccc(NC(=O)N2CC(=O)N3[C@H](CO)[C@H](c4ccc(C#CCC5CCCC5)cc4)[C@@H]3C2)c1	.	0	-10	-1	6
CC(C)NC(=O)N1CC2(C1)[C@H](c1ccccc1)[C@H](CO)N2CCC(F)(F)F	.	0	.	0	-8
COc1cccc(N2CC(C(=O)Nc3ccc(F)cc3)CC2=O)c1 (stereo not drawn)	-6	0	-1	0	27*
O=C(NC1=NN(c2ccccc2)CC1)Nc1ccccc1F	-6	50*	1	-1	?
C[C@H]1CN([C@@H](C)CO)C(=O)c2cccc(NC(=O)C3CCCCC3)c2O[C@H]1CN(C)C(=O)Nc1ccc(C(F)(F)F)cc1	.	0	.	0	27*
CCCNC(=O)N[C@@H]1CC[C@@H](CCn2cc(C3CCCC3)nn2)O[C@H]1CO	.	0	-6	1	33*
C[C@H]1CN([C@@H](C)CO)C(=O)c2cc(N(C)C)ccc2O[C@@H]1CN(C)Cc1ccc(C(F)(F)F)cc1	.	0	3	0	6
CNC[C@@H]1Oc2ccc(NC(=O)CCCN(C)C)cc2CC(=O)N([C@H](C)CO)C[C@H]1C	.	0	.	-1	8
CCS(=O)(=O)Nc1ccc2c(c1)C(=O)N(C)C[C@H](OC)[C@H](C)CN(C(=O)COC)[C@@H](C)CO2	.	0	-1	1	-7
CN1C(=O)c2cc(NC(=O)c3cccc(F)c3)ccc2OC[C@H]2O[C@@H](CC(=O)N3CCc4ccccc4C3)CC[C@H]21	.	0	5	-2	31*
CNc1cccc(-c2ccccc2CO)n1	-4	0	2	0	30*
C[C@@H]1CN([C@@H](C)CO)C(=O)c2cc(NC(=O)CCC(F)(F)F)ccc2O[C@@H](C)CCCCO[C@@H]1CN(C)Cc1ccccc1	.	1	-1	.	.
COc1ccc(CNC(=O)C2CCN(S(=O)(=O)c3ccc4nc5c(c(C(=O)O)c4c3)CC(C)CC5)CC2)cc1 (stereo not drawn)	-4	0	0	36*	-1
Cc1ccc(S(=O)(=O)Nc2ccc3c(c2)CC(=O)N([C@@H](C)CO)C[C@@H](C)[C@H](CN(C)Cc2ccc(Cl)c(Cl)c2)O3)cc1	.	0	16	-2	19
COc1ccc2c3c([nH]c2c1)[C@H](CO)N(C(=O)c1ccc(F)cc1)CC31CN(S(=O)(=O)c2cccs2)C1	.	0	.	.	6
O=C(c1cccc(F)c1)N1CC2(C1)[C@@H](c1ccccc1)[C@@H](CO)N2C(=O)C1CCCC1	.	0	10	0	78*
CCCn1c(NCc2ccc(N(C)C)cc2)nc2ccccc21	-7	0	-1	1	24*
SMILES	CaV13 FRET inh	Xi reactivation	FN deposition inh	Casp6 inh	DENV2 CPE
N#CCCn1cc(C(=O)CN2C(=O)NC3(CCc4ccccc43)C2=O)c2ccccc21 (stereo not drawn)	-18	0	-11	0	34*
COc1ccc(S(=O)(=O)N2CCC(C(=O)NCCC(=O)NCc3ccccn3)CC2)cc1	-14	0	8	-2	36*
NNc1ccc([N+](=O)[O-])c2[nH][nH]c(=O)c12	-14	1	-4	94*	-17
O=C(c1nc2ccccn2c1CN1CCCC(c2nc3ccccc3o2)C1)N1CCCC1 (stereo not drawn)	-1	0	-7	51*	5
CC(O)CNc1nc2sc3c(c2c(=O)n1Cc1ccco1)CCCCC3 (stereo not drawn)	1	0	-4	2	29*
O=C(CN1CCOCC1)N1CCCCN2[C@H](CO)[C@@H](c3ccc(C#Cc4ccccc4)cc3)[C@@H]2C1	.	0	.	1	14
Cc1cccc(-c2ccc([C@H]3[C@H](CO)N4CCCCN(S(=O)(=O)c5cccc(C)c5)C[C@@H]34)cc2)c1	.	0	.	-2	-4
N#C[C@H]1[C@@H](c2ccc(C#CC3CCCC3)cc2)[C@@H](CO)N1C(=O)c1cccc(F)c1	.	0	-1	.	.
CCOC(=O)N1CCN(C(=O)Cc2ccccc2[N+](=O)[O-])CC1	-4	0	-1	35*	1
CCCCNC(=O)CNC(=S)N(CCCN1CCOCC1)Cc1cccs1	-4	0	-1	1	44*
CCC(=O)N1C[C@H](O)COC[C@H]2O[C@@H](CC(=O)NCC3CCCCC3)CC[C@@H]21	.	0	-3	3	1
CNC[C@@H]1OCCCC[C@H](C)Oc2ccc(NS(=O)(=O)c3ccc(OC)cc3)cc2C(=O)N([C@H](C)CO)C[C@@H]1C	.	0	.	.	.
COc1ccc(NC(=O)Nc2ccc3c(c2)CC(=O)N([C@H](C)CO)C[C@H](C)[C@@H](CN(C)S(=O)(=O)c2ccc(OC)cc2)O3)cc1	.	-1	.	-3	70*
CCCCOc1ccc(C(=O)OCC(=O)N2CCOCC2)cc1	-2	0	9	61*	10
C[C@@H]1CN([C@@H](C)CO)C(=O)c2cccc(NS(=O)(=O)c3ccc(F)cc3)c2O[C@@H]1CN(C)C	.	0	5	0	-1
C[C@H](CO)N1C[C@H](C)[C@@H](CN(C)C(=O)CN2CCOCC2)Oc2ncc(C3=CCCC3)cc2C1=O	.	0	9	0	-4
CCN(CC)CCOc1c(C)cccc1Cl	-4	0	-11	-4	2
